Assay results published in ChEMBL document CHEMBL3421533, “The Discovery of Orally Bioavailable Tyrosine Threonine Kinase (TTK) Inhibitors: 3-(4-(heterocyclyl)phenyl)-1H-indazole-5-carboxamides as Anticancer Agents” (J Med Chem, 2015).

Experiments:
[1] = molecular target: T1, Dual specificity protein kinase TTK (Homo sapiens, UniProt P33981); assay: Inhibition of amino terminal GST-fused full length human TTK using His6-SUMO-TTK-N as substrate preincubated for 15 mins prior to ATP addition by indirect ELISA detection system
T1 sequence (P33981 whole entry): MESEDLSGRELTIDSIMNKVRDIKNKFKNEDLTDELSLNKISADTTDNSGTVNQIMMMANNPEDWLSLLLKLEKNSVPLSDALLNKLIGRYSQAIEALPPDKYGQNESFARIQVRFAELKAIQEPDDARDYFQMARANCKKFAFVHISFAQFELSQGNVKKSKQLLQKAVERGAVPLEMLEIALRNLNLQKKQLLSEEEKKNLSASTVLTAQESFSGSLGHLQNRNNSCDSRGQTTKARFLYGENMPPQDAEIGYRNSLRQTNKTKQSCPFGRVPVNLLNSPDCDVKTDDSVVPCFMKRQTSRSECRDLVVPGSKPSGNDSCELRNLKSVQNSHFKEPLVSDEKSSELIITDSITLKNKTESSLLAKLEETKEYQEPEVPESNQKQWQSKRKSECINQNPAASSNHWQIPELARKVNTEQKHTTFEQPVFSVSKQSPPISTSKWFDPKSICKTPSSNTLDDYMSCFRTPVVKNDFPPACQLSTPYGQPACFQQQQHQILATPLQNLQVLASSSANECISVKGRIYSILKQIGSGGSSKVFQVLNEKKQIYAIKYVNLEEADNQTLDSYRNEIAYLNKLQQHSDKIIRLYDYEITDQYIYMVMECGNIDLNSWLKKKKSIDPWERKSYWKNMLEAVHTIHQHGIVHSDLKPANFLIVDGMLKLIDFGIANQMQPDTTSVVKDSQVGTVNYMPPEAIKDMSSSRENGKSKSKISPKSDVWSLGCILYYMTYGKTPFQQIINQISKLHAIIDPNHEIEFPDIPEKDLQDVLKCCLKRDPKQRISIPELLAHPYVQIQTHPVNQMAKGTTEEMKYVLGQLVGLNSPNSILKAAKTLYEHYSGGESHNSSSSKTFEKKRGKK

[2] = Cytotoxicity against human HCT116 cells after 5 days by sulforhodamine B assay; type: functional, HCT-116
Summary of the method: (§1)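 Cancer lines were seeded at 800–6000 cells per well according to growth rate, 24 h before compound overlay. After culture, cells were fixed in situ and stained with sulforhodamine B. GI50 values were derived by curve fitting.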

[3] = system: MDA-MB-468; assay: Cytotoxicity against human MDA-MB-468 cells after 5 days by sulforhodamine B assay; type: functional; summary of the method: as §1
[4] = molecular target: Aurora kinase B/Inner centromere protein (Homo sapiens, UniProt Q96GD4); assay: Inhibition of AURKB/INCENP (unknown origin) preincubated for 15 mins prior to ATP addition by FRET-based homogenous assay; type: protein-complex assay
Summary of the method: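 The enzyme was AURKB/INCENP in a FRET-based homogeneous assay run to kit specifications, with ATP at 128 μM. […] Each IC50 came from a single determination, reported with its standard fitting error.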

[5] = Cmax in athymic CD1 nude mouse at 10 mg/kg, po by LC-MS/MS analysis; type: ADME, organism-based; design: dose 10 mg/kg, route oral; settings: athymic CD1 nude, in vivo
[6] = AUC in athymic CD1 nude mouse at 10 mg/kg, po by LC-MS/MS analysis; type: ADME, organism-based; design: dose 10 mg/kg, route oral; settings: plasma
[7] = molecular target: T2, Aurora kinase A (Homo sapiens, UniProt O14965); assay: Inhibition of recombinant AURKA (unknown origin) preincubated for 15 mins prior to ATP addition by FRET-based homogenous assay
T2 sequence (O14965 whole entry): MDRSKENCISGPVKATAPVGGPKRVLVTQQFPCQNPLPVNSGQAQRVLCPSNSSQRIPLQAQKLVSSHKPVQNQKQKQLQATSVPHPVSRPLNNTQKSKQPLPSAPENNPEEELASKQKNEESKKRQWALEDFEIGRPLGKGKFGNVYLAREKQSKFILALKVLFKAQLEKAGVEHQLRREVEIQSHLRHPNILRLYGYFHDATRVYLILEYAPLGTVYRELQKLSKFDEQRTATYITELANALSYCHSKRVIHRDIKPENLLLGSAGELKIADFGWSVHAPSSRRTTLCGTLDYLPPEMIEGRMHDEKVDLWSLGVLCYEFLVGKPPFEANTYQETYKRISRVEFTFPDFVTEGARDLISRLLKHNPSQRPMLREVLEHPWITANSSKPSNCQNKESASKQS

[8] = molecular target: Vascular endothelial growth factor receptor 2 (Homo sapiens, UniProt P35968); assay: Inhibition of recombinant KDR (unknown origin) preincubated for 15 mins prior to ATP addition by FRET-based homogenous assay
[9] = Half life in mouse liver microsomes at 1 uM by LC-MS analysis; type: ADME; settings: liver microsomes
[10] = (§2) Half life in rat liver microsomes at 1 uM by LC-MS analysis; type: ADME; settings: liver microsomes
[11] = Cytotoxicity against human OVCAR3 cells after 5 days by sulforhodamine B assay; type: functional, OVCAR-3
[12] = molecular target: Cytochrome P450 3A4 (Homo sapiens, UniProt P08684); assay: Inhibition of human CYP3A4 using BFC as substrate preincubated for 10 mins followed by enzyme/substrate addition measured after 30 mins by fluorescence assay; type: ADME
[13] = AUCinfinity in athymic CD1 nude mouse at 10 mg/kg, po by LC-MS/MS analysis; type: ADME, organism-based, Plasma; design: time infinity, dose 10 mg/kg, route oral; settings: athymic CD1 nude, plasma
[14] = Clearance in Sprague-Dawley rat at 1 mg/kg, iv by LC-MS/MS analysis; type: ADME, organism-based; design: dose 1 mg/kg, route intravenous; settings: in vivo
[15] = Half life in Sprague-Dawley rat at 1 mg/kg, iv by LC-MS/MS analysis; type: ADME, organism-based; design: dose 1 mg/kg, route intravenous; settings: in vivo
[16] = AUCinfinity in Sprague-Dawley rat at 1 mg/kg, iv by LC-MS/MS analysis; type: ADME, organism-based; design: time infinity, dose 1 mg/kg, route intravenous; settings: plasma
[17] = AUCinfinity in Sprague-Dawley rat at 5 mg/kg, po by LC-MS/MS analysis; type: ADME, organism-based; design: time infinity, dose 5 mg/kg, route oral; settings: plasma
[18] = Oral bioavailability in Sprague-Dawley rat at 5 mg/kg by LC-MS/MS analysis; type: ADME, organism-based; settings: in vivo
[19] = organism: Homo sapiens; assay: Selectivity ratio of IC50 for AURKB/INCENP (unknown origin) to IC50 for amino terminal GST-fused full length human TTK
[20] = system: Liver microsome; assay: as §2; type: ADME; settings: microsomes, 1 µM
[21] = Homo sapiens, MDA-MB-468, 120 h

Sequence of Vascular endothelial growth factor receptor 2 (P35968 whole entry): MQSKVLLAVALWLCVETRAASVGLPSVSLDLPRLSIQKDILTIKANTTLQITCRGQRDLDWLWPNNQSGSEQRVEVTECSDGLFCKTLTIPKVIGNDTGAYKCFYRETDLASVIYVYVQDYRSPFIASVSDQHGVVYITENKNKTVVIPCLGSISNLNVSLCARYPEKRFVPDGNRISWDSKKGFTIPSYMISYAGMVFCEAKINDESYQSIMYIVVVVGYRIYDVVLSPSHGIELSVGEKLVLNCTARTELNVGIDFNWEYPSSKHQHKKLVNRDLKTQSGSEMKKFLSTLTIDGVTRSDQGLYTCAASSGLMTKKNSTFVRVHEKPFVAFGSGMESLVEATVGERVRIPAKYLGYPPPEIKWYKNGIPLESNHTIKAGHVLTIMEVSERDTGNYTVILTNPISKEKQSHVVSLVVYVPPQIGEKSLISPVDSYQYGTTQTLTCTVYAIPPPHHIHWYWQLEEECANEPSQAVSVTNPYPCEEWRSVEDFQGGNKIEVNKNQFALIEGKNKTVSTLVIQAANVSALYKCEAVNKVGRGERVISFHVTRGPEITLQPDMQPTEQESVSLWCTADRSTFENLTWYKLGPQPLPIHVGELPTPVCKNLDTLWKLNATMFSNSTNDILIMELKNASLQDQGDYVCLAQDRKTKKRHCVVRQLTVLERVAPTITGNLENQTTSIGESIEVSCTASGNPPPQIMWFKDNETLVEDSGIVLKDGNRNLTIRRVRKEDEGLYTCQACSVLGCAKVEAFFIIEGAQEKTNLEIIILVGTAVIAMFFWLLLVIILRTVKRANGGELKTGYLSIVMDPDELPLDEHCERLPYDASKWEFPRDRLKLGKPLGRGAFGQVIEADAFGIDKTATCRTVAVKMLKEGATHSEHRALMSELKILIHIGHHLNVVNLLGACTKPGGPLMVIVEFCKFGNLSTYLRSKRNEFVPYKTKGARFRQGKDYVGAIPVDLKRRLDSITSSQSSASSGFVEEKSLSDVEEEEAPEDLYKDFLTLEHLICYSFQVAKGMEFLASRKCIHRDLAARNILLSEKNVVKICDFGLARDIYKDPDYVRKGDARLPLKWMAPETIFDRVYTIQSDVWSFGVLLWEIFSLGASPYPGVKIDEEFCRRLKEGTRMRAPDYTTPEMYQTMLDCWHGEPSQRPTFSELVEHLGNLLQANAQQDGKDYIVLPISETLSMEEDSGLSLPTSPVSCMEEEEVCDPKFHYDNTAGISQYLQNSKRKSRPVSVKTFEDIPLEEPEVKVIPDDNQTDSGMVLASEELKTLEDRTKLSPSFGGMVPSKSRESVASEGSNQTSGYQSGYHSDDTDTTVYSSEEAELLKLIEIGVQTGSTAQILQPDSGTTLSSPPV
Sequence of Aurora kinase B/Inner centromere protein (Q96GD4 whole entry): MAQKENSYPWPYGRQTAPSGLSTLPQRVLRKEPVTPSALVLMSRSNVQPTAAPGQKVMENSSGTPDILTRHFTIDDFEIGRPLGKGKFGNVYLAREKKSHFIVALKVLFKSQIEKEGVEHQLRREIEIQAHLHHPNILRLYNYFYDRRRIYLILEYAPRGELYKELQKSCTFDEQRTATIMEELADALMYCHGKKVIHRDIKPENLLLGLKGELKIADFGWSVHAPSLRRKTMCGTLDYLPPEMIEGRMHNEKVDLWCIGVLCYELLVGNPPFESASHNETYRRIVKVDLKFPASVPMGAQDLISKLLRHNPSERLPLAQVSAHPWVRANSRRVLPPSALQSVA
Sequence of Aurora kinase B/Inner centromere protein (Q9NQS7 whole entry, further chain): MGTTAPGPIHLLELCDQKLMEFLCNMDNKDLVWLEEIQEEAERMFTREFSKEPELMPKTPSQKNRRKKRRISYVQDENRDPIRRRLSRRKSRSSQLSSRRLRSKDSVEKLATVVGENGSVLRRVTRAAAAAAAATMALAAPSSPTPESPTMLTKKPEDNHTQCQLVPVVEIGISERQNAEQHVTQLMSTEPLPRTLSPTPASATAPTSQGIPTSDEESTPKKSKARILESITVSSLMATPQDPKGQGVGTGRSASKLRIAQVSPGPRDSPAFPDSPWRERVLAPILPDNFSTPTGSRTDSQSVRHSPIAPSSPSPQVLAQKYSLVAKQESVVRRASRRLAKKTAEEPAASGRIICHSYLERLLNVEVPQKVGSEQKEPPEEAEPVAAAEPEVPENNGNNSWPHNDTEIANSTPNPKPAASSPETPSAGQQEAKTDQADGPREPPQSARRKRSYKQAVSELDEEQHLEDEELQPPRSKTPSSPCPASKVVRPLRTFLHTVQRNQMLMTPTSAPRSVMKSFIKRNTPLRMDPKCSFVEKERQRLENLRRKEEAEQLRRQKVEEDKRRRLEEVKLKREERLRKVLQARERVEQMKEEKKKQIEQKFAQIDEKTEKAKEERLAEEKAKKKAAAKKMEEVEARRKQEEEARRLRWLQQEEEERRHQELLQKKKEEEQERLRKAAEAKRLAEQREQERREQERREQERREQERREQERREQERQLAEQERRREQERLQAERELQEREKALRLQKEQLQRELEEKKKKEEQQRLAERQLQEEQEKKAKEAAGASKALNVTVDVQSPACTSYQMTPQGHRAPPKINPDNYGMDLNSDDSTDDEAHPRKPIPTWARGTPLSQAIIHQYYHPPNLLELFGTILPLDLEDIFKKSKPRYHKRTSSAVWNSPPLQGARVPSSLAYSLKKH
Sequence of Cytochrome P450 3A4 (P08684 whole entry): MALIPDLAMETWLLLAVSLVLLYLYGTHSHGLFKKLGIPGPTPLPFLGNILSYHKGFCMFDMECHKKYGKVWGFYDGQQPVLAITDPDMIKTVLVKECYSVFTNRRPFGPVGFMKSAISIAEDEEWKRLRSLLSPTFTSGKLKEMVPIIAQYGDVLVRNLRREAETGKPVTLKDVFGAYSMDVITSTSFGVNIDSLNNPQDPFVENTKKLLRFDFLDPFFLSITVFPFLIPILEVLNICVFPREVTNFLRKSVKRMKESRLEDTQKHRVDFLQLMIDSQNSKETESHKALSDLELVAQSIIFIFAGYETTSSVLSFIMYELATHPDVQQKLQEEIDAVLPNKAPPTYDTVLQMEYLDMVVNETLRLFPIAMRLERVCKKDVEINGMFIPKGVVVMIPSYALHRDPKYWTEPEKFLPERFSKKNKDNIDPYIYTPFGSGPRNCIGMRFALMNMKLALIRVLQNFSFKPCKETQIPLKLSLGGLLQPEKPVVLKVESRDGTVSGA

SMILES	IC50 [1]	Cmax [5]	AUC [6]	half-life at 1 µM [9]	half-life at 1 µM [10]	GI50 ([2]; Homo sapiens, HCT-116, 120 h)	GI50 [3, 21]	IC50 [4]	IC50 [12]	bioavailability [18]	further results
CN1CCN(c2ccc(-c3n[nH]c4ccc(C(=O)NCC5(N6CCOCC6)CCCCC5)cc34)cc2)CC1	7.6 nM	160 ng/mL	480 ng·h/mL	–	–	12 nM	180 nM	440 nM	–	–	–
O=C(CC1(N2CCOCC2)CCCCC1)Nc1ccc2[nH]nc(-c3ccc(N4CCOCC4)cc3)c2c1	12 nM	–	–	5.8 min	10 min	94 nM	440 nM	–	–	–	IC50 [7]: 2100 nM; IC50 [8]: 1200 nM
O=C(NCC1(N2CCOCC2)CCCCC1)c1ccc2[nH]nc(-c3ccc(N4CCOCC4)cc3)c2c1	7.7 nM	–	–	1.7 min	1.5 min	39 nM	190 nM	750 nM	–	–	IC50 [7]: 2300 nM; IC50 [8]: 3800 nM
O=C(N[C@@H](c1ccccn1)C1CC1)c1ccc2[nH]nc(-c3ccc(N4C5CCC4COC5)cc3)c2c1	2 nM	1500 ng/mL	–	> 60 min	> 60 min	21 nM	130 nM	1200 nM	1400 nM	75%	GI50 ([11]; Homo sapiens, OVCAR-3, 120 h): 150 nM; AUC(0-inf) [13]: 2100 ng·h/mL; clearance [14]: 71 mL/min/kg; half-life [15]: 24 min; AUC(0-inf) [16]: 240 ng·h/mL; AUC(0-inf) [17]: 890 ng·h/mL
O=C(N[C@H](c1ccccn1)C1CCCC1)c1ccc2[nH]nc(-c3ccc(N4C5CCC4COC5)cc3)c2c1	–	–	–	–	–	–	–	1400 nM	930 nM	39%	–
O=C(N[C@H](c1ncccn1)C1CCCC1)c1ccc2[nH]nc(-c3ccc(N4[C@H]5CC[C@H]4CC(O)C5)cc3)c2c1 (some centres undefined)	1.1 nM	750 ng/mL	–	> 60 min	> 60 min	1 nM	14 nM	620 nM	–	21%	GI50 ([11]; Homo sapiens, OVCAR-3, 120 h): 20 nM; AUC(0-inf) [13]: 970 ng·h/mL; clearance [14]: 125 mL/min/kg; half-life [15]: 43.8 min; AUC(0-inf) [16]: 130 ng·h/mL; AUC(0-inf) [17]: 140 ng·h/mL
O=C(N[C@H](CC1CC1)c1ccccn1)c1ccc2[nH]nc(-c3ccc(N4[C@H]5CC[C@H]4CC(O)C5)cc3)c2c1 (some centres undefined)	1.5 nM	1200 ng/mL	–	> 60 min	> 60 min	16 nM	27 nM	1200 nM	1300 nM	19%	Ratio IC50 [19]: > 100; AUC(0-inf) [13]: 1900 ng·h/mL; clearance [14]: 57 mL/min/kg; half-life [15]: 22.8 min; AUC(0-inf) [16]: 290 ng·h/mL; AUC(0-inf) [17]: 270 ng·h/mL
O=CN1[C@@H]2CC[C@H]1C[C@@H](Oc1ccc(-c3n[nH]c4ccc(C(=O)NC(c5ccsc5)C5CCC5)cc34)cc1)C2 (mixture of isomers)	2.5 nM	33 ng/mL	30 ng·h/mL	–	–	41 nM	110 nM	1200 nM	–	–	–
CC(C)CC(NC(=O)c1ccc2[nH]nc(-c3ccc(O[C@H]4C[C@H]5CC[C@@H](C4)N5C=O)cc3)c2c1)c1ccccn1 (mixture of isomers)	3 nM	280 ng/mL	660 ng·h/mL	–	–	64 nM	150 nM	300 nM	410 nM	–	–
O=C(N[C@H](c1ccccn1)C1CCCC1)c1ccc2[nH]nc(-c3ccc(N4[C@H]5CC[C@H]4CC(O)C5)cc3)c2c1 (stereo in doubt; 76)	4.3 nM	1500 ng/mL	–	> 60 min	–	–	–	> 6300 nM	820 nM	13%	GI50 [2]: 8 nM; GI50 [3]: 20 nM; GI50 [11]: 50 nM; t1/2 [20]: > 60 min; AUC(0-inf) [13]: 2600 ng·h/mL; clearance [14]: 91 mL/min/kg; half-life [15]: 46.8 min; AUC(0-inf) [16]: 190 ng·h/mL; AUC(0-inf) [17]: 130 ng·h/mL

Now from value to molecule, other results behind:

IC50 [1]	Cmax [5]	AUC [6]	half-life at 1 µM [9]	half-life at 1 µM [10]	SMILES	GI50 ([2]; Homo sapiens, HCT-116, 120 h)	GI50 [3, 21]	IC50 [4]	IC50 [12]	bioavailability [18]	further results
–	7 ng/mL	25 ng·h/mL	–	–	NS(=O)(=O)c1cccc(-c2n[nH]c3ccc(NC(=O)C(c4ccsc4)N4CCCC4)cc23)c1 (racemic)	39 nM	87 nM	–	–	–	–
17 nM	3900 ng/mL	13500 ng·h/mL	–	–	O=C(NC(c1ccccc1)C1CC1)c1ccc2[nH]nc(-c3ccc(N4CCOCC4)cc3)c2c1 (racemic)	86 nM	330 nM	190 nM	–	–	–
7.4 nM	180 ng/mL	590 ng·h/mL	–	–	CN1CCN(c2ccc(-c3n[nH]c4ccc(NC(=O)C(c5ccsc5)N5CCCC5)cc34)cc2)CC1 (racemic)	57 nM	250 nM	–	–	–	–
11 nM	3500 ng/mL	7900 ng·h/mL	–	–	O=C(Nc1ccc2[nH]nc(-c3ccc(N4CCOCC4)cc3)c2c1)C(c1ccsc1)N1CCCC1 (racemic)	27 nM	160 nM	–	–	–	–
8 nM	–	–	29 min	15 min	CN1CCC(Oc2ccc(-c3n[nH]c4ccc(NC(=O)C(c5ccsc5)C5CCCC5)cc34)cc2)CC1 (racemic)	59 nM	190 nM	–	–	–	IC50 [7]: 2300 nM
2.7 nM	–	–	21 min	24 min	CN1CCC(Oc2ccc(-c3n[nH]c4ccc(C(=O)NC(c5ccsc5)C5CCCC5)cc34)cc2)CC1 (racemic)	17 nM	90 nM	–	–	–	IC50 [7]: 2000 nM; IC50 [8]: 2900 nM
